“And” between values parts separate entries of the source, which are not always exact repeats. Identical values can stand only once.
What was measured:
Format in all cases: functional
[1] = molecular target: ATP-dependent molecular chaperone HSP82 (Saccharomyces cerevisiae S288c, UniProt P02829); assay: Inhibition of yeast Hsp90 ATPase activity
How it was run: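 Yeast Hsp90 ATPase activity assay. Original conditions were 1 mM ATP substrate, incubated 3 h at 37 °C. Later optimised conditions used lower ATP and enzyme concentrations, with overnight incubation at 37 °C. IC50 values derived.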

HCT-116 = assay: Inhibition of HCT116 human colon cancer cell proliferation
How it was run: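 HCT116 colon cancer cells; growth inhibition measured by sulforhodamine B (SRB) assay; GI50 derived.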

[2] = molecular target: ATP-dependent molecular chaperone HSP82 (Saccharomyces cerevisiae S288c) (UniProt P02829); assay: Inhibition of yeast Hsp90 ATPase activity at 40 uM
ATP-dependent molecular chaperone HSP82 (Saccharomyces cerevisiae S288c), sequence (P02829 whole entry, looked up): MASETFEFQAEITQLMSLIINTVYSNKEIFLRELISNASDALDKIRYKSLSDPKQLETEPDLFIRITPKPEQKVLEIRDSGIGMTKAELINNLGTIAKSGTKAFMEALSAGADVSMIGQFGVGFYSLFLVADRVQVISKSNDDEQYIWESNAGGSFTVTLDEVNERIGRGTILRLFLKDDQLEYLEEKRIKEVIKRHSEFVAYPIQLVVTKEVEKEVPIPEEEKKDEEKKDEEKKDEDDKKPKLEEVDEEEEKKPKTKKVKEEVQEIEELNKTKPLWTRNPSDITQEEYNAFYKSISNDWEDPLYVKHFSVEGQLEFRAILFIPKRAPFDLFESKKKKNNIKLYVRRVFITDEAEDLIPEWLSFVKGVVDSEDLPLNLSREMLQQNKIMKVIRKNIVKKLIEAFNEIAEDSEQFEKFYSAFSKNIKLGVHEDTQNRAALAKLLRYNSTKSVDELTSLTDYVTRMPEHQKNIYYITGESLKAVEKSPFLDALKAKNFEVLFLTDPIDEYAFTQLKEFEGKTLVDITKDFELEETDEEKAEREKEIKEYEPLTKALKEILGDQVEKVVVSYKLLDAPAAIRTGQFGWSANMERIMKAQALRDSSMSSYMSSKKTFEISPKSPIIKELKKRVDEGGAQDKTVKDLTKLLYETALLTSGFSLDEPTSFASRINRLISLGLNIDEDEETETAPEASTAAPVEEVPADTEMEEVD

ATP-dependent molecular chaperone HSP82, sequence (P02829 whole entry): as the sequence (P02829 whole entry, looked up) above

| SMILES | IC50 [1] | GI50 (HCT-116) [µM] | inhibition [2] [%] |
| --- | --- | --- | --- |
| Cc1[nH]nc(-c2cc(Cl)c(O)cc2O)c1-c1ccc2c(c1)OCCO2 | < 1 µM | 4 | – |
| CCc1cc(-c2n[nH]c(C)c2-c2ccc3c(c2)OCCO3)c(O)cc1O | 8.9 µM and 7.1 µM | – | – |
| COc1cc(O)c(-c2[nH]ncc2-c2ccc3c(c2)OCO3)cc1C(C)C | – | – | 20 |
| N#CCCCOc1ccccc1-c1cn[nH]c1-c1cc(Cl)c(O)cc1O | 12.8 µM | 31 | – |
| CCC(C)c1cc(-c2n[nH]cc2-c2ccc3c(c2)OCO3)c(O)cc1O (stereo not given) | 22.3 µM | – | – |
| CCC(C)c1cc(-c2[nH]ncc2-c2ccc3c(c2)OCCO3)c(O)cc1OC (stereo not given) | – | – | 0 |
| N#CCCCOc1cccc(-c2cn[nH]c2-c2cc(Cl)c(O)cc2O)c1 | 2.4 µM | 30 | – |
| Cc1n[nH]c(-c2cc(Cl)c(O)cc2O)c1-c1ccccc1 | 1.65 µM | 6.4 | – |
| COc1ccc(-c2[nH]nc(C)c2-c2ccc3c(c2)OCCCO3)c(O)c1 | – | – | 25 |
| CCC(C)c1cc(-c2[nH]ncc2-c2ccc3c(c2)OCO3)c(O)cc1O (stereo not given) | – | – | 64 |
| COc1ccc(-c2c[nH]nc2-c2cc(C(C)C)c(OC)cc2O)cc1 | – | – | 13 |
| C=CCNC1=C2CC(C)C[C@H](OC)C(O)C(C)/C=C(\C)[C@H](OC(N)=O)[C@@H](OC)/C=C\C=C(/C)C(=O)NC(=CC1=O)C2=O (single isomer, unassigned) [TANESPIMYCIN] | – | 0.021 | 80 |
| CCCc1cc(-c2[nH]nc(C)c2-c2ccc3c(c2)OCCO3)c(O)cc1O | 46.1 µM | – | 25 |
| CCC(C)c1cc(-c2[nH]ncc2-c2ccccc2)c(O)cc1OC (stereo not given) | – | – | 10 |
| Cc1n[nH]c(-c2ccc(O)cc2O)c1Oc1ccc(F)cc1 | – | – | 0 |
| CC(C)c1cc(-c2[nH]ncc2-c2nc3ccccc3s2)c(O)cc1O | – | – | 15 |
| Cc1[nH]nc(-c2cc(Cl)ccc2O)c1-c1ccc2c(c1)OCCO2 | 25.5 µM | – | – |
| Oc1cc(O)c(-c2n[nH]cc2-c2ccc(-c3ccc(F)cc3)cc2)cc1Cl | 1.55 µM | 11 | – |
| Cc1n[nH]c(-c2ccc(O)c(Cl)c2)c1-c1ccc2c(c1)OCCO2 | > 100 µM | – | – |
| Oc1cc(O)c(-c2n[nH]cc2-c2ccc3c(c2)OCCO3)cc1Cl | 1.6 µM | 23 | – |
| COc1ccc(-c2c[nH]nc2-c2cc(Cl)c(O)cc2O)cc1OC | 2.4 µM | 13 | – |
| CCc1cc(-c2[nH]nc(C)c2-c2ccc3c(c2)OCCO3)c(O)cc1O | – | 4.1 | 79 |
| N#CCCCOc1ccc(-c2cn[nH]c2-c2cc(Cl)c(O)cc2O)cc1 | < 1 µM | 6.8 | – |
| Cc1n[nH]c(-c2ccc(O)cc2O)c1-c1ccc2c(c1)OCCO2 | – | – | 26 |
| COC1=C2CC(C)C[C@H](OC)C(O)C(C)/C=C(\C)[C@H](OC(N)=O)[C@@H](OC)/C=C\C=C(/C)C(=O)NC(=CC1=O)C2=O (single isomer, unassigned) [GELDANAMYCIN] | – | 0.067 | 90 |
| COc1ccc(-c2cn(C)nc2-c2cc(Cl)c(O)cc2O)cc1OC | > 100 µM | – | – |
| Cc1n[nH]c(-c2cc(Cl)c(O)cc2O)c1-c1ccc(OCCCC#N)cc1 | < 1 µM | 3.6 | – |

Source: ChEMBL document CHEMBL1140247, “The identification, synthesis, protein crystal structure and in vitro biochemical evaluation of a new 3,4-diarylpyrazole class of Hsp90 inhibitors” (Bioorg Med Chem Lett, 2005)
